Measurements from the EternaBench riboswitch data.

Test system: MS2 coat protein
Assay: apparent Kd, MS2 coat protein; higher = weaker binding; RNA-MaP array; FMN 200 µM where present
Procedure, shortened: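 Two titrations, one without ligand and one with constant ligand, were run with SNAP-549-labelled MS2 coat protein from 0.7 or 1.5 nM, doubling to 3 µM. The targets were designs transcribed by stalled E. coli RNA polymerase on Illumina sequencing-chip clusters, in 100 mM Tris-HCl pH 7.5, 80 mM KCl, 4 mM MgCl2, BSA, DTT, yeast tRNA and Tween-20. The apparent Kd is the median of filtered per-cluster binding-curve fits, with green signal normalised to red-channel RNA signal and control-cluster median Fmax.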

[1] = designed as: ON switch for flavin mononucleotide, no ligand
[2] = ligand present: flavin mononucleotide, designed as: ON switch for flavin mononucleotide
[3] = designed as: OFF switch for flavin mononucleotide, no ligand
[4] = ligand present: flavin mononucleotide, designed as: OFF switch for flavin mononucleotide

Sequence	apparent Kd [1]	apparent Kd [2]	apparent Kd [3]	apparent Kd [4]
AGCUACGUUUCGUAGCAGUGUCAUCGAGAAGGCCUCAUUACAUGAGGAUCACCCAUGUGGACAUGGGAGGAUAUCGAUGAUACA	487 nM	212 nM	–	–
AGCUAGGCAGGAUAUACGUAAAUGUCGAAAGACGUAUUGGGACAUGAGGAUCACCCAUGUAGAAGGGCCUAGCA	–	–	31.6 nM	165 nM
AGCUAGUCAGGAUAUACGAACACCUCAAAAGAGGUGAAGGGACAUGAGGAUCACCCAUGUAGAAGGGACUAGCA	–	–	33.1 nM	112 nM
AGCUAGUCAGGAUAUACGUGCAUGUCAAAAGACGUGAAGGGACAUGAGGAUCACCCAUGUAGAAGGGACUAGCA	–	–	54.5 nM	231 nM
AGCUAGUGAGGAUAUACAAGAAUAUAAACGAACAUAAAGGGACAUGAGGAUCACCCAUGUAGAAGGCACUAGCA	–	–	37.6 nM	243 nM
AGCUCGUACACAGGAUAUCCGUUGCUGCGCACUGGAGAAGGGUGACAUCCGCACAUGAGGAUCACCCAUGUACCGGGACAAUAU	282 nM	640 nM	–	–
AGCUGGAGAGGAUAUACGUAGGAAAAAAAAGUCUGAUCACUACAUGAGGAUCACCCAUGUAGAAGGCUCUGGCA	–	–	21.2 nM	62.2 nM
AGCUGUGGCAGAGGAUAUACUACUAUAAUCCAUUGCAAAUAGCGAUGGACAUGAGGAUCACCCAUGUAGAAGGCUGUCUCAGCA	–	–	38.9 nM	153 nM
AGCUGUGGCCGAGGAUAUCUAACCUUCAUAACCGAAAUAUAAUCGGACAUGAGGAUCACCCAUGUAGAGAAGGCGGUCUCAGCA	–	–	18.2 nM	191 nM
AGCUGUGGCCGAGGAUAUCUAAUAUCUCAAACCGAAAUAUAAUCGGACAUGAGGAUCACCCAUGUAGAGAAGGCGGUCUCAGCA	–	–	31.1 nM	85 nM
AGGAAGUCAGGAUAUGCUGCUCGUCACUUGCGUGAUGAGUAGCAGAAGGGACAUGAGGAUCACCCAUGUAAAGA	–	–	51.1 nM	65.1 nM
AGGAAGUGAGGAUAUGCAGUGGCUUGUAGACGCAAGCACUUGUAGAAGGCACAUGAGGAUCACCCAUGUUUAAA	–	–	30.8 nM	37.3 nM
AGGACCAAAACAUCUACAUGAGGAUCACCCAUGUAUCGUAUGCAGGAUAUCCAUGGGUGGGCAGAGGAGAAGGGCAUUAAAAGA	61.6 nM	124 nM	–	–
AGGAGACAUGAGGAUCACCCAUGUGCGAGGUGAAGAGGAUAUAGAAGAAGAAGAAAGAAACUAGAAGGCUUAAAAA	220 nM	244 nM	–	–
AGGCGACAUGAGGAUCACCCAUGUGAGGAUAUCGAACUCUACUGUUGUGAGAGUAAGGCGAGAAGGCACACAGU	–	–	22.7 nM	25.3 nM
AGGCGGGUAGGAUAUGCGUACUUACGGGAAAGCUGAAUGGUACAUGAGGAUCACCCAUGUAGAAGGGCUCUGAA	–	–	18.3 nM	27 nM
AGGUACAUGAGGAUCACCCAUGUAAGAGACCUCAUGCGAUGUAGAAGGAUAAUCCGAGAAGAGGUAUAGGAUAUACAUGAGAAA	–	–	177 nM	149 nM
AGUAACAGAGGAUAUACUAUUUUAUGUGUUUGUUAUUUUAAACAUGAGGAUCACCCAUGUAGAAGGCUGAAUGA	–	–	28.4 nM	29.1 nM
AGUAACAGAGGAUAUACUGUUUUAUGUGUUUAUUAUUUUAAACAUGAGGAUCACCCAUGUAGAAGGCUGAAUAA	–	–	49.7 nM	40.4 nM

Sequence	apparent Kd [1]	apparent Kd [2]	apparent Kd [3]	apparent Kd [4]
AGUAAGAUGCAGAAGGUGUCAGCGAGAGCUACGACAUGAGGAUCACCCAUGUACUAGUGAGAGUACAAGGAUAUGCAUCUUACA	76.3 nM	8.54 nM	–	–
AGUACUACAGGAUAUACAUGAGUGAUACUCAUAUACCUUCUACAUGAGGAUCACCCAUGUAGAAGGGUAGUACA	–	–	15.3 nM	12.5 nM
AGUAGAUCAGGAUAUACAUAAAUGAUAAUUAUGUACCUUCUACAUGAGGAUCACCCAUGUAGAAGGGAUCUACA	–	–	13.1 nM	11.9 nM
AGUAGAUCAGGAUAUACAUGAAAGAUCAAAAUGUCACUACUACAUGAGGAUCACCCAUGUAGAAGGGAUCUACA	–	–	52.9 nM	36.7 nM
AGUAGAUCAGGAUAUACGUAAAUGGUAAUUAUGUAACUUAUACAUGAGGAUCACCCAUGUAGAAGGGAUCUACA	–	–	19.4 nM	51.9 nM
AGUAGUUUAACAUGAGGAUCACCCAUGUAUCUAUCUGUAACCUAGGAUAUGGACGUUGUAUUUAACCAGAAGGAGGAUCGUUUA	28.5 nM	17 nM	–	–
AGUAUGCACGCAGGAUAUACAUGAGGAUCACCCAUGUGGAACAGUGUAGUAUUAGUUGAUCCUCAGUAGAAGGGCGGUCGAAAU	–	–	82.5 nM	55.6 nM
AGUCAUACAGGAUAUACAUGAGGAUCACCCAUGUAUAUCCAAAAUGGGUGAUCCUCAUGUAGAAGGGUAUGACA	–	–	10.3 nM	10.5 nM
AGUCGGAGCAGAGGAUAUACAUGAGGAUCACCCAUGUAAAUGGAAUAAGCCUGGAAACAGGCAAUGUAGAAGGCUGCUCCGACA	–	–	75 nM	716 nM
AGUCGGAGCAGAGGAUAUACAUGAGGAUCACCCAUGUAAUAAAGUGAAGCUUGGAAACAGGCAAUGUAGAAGGCUGCUCCGACA	–	–	11.3 nM	68.6 nM
AGUCGGAGCAGAGGAUAUAUACAUGAGGAUCACCCAUGUAAAGAUCAAAGCAGGAAACUGCAAGUAUAGAAGGCUGCUCCGACA	–	–	108 nM	231 nM
AGUCGGCGAGGAUAUACAUGAGGAUCACCCAUGUGAUAUAGUGCACGCGUACGUGUACGUAGAAGGCGCUGACA	–	–	13.3 nM	40.1 nM
AGUCGGUUCUUUUAACAUGAGGAUCACCCAUGUAUUUGCAACUAGGAUAUCGAUAAUUAUUUCGUCGAGAAGGAGUAUACAUAA	–	–	24.2 nM	38.5 nM
AGUGUCAUCGAGAAGGCCUCAACAUGAGGAUCACCCAUGUUGCAAAAUGGGAGGAUAUCGCAAAAACAGCUACGUUUCGUAGCA	45.4 nM	7.43 nM	–	–
AGUGUCAUCGAGAAGGCCUCAACAUGAGGAUCACCCAUGUUGCAAAAUGGGAGGAUAUCGCGCGAAAAGCUACGUUUCGUAGCA	28.9 nM	11.6 nM	–	–
AGUGUCAUCGAGAAGGCCUUGACAUGAGGAUCACCCAUGUUGUAACAUGGGAGGAUAUCGAUGAUACAGCUACGUUUCGUAGCA	625 nM	47.3 nM	–	–
AGUUAAUAUCGAGGAUAUCUCAUGGAUACAUGAGGAUCACCCAUGUUAAUGGGAGAAGGCGAUAUUAACAGCAUGUUACAUGCA	28 nM	7.38 nM	–	–
AGUUCUUGUGAAGGAUAUACGGCGGGUCGCGCAGUAGAAGGUCACAUGAGGAUCACCCAUGUCGACAUUGUGCAGUAUCGACAA	–	–	82.9 nM	465 nM
AGUUGGCGAGGAUAUACAUGAGGAUCACCCAUGUGAAAUAUAAUAGUGAGGAAGAAAAGUAGAAGGCGCUGACA	–	–	48.3 nM	281 nM

Sequence	apparent Kd [1]	apparent Kd [2]	apparent Kd [3]	apparent Kd [4]
AUAAAACAUGAGGAUCACCCAUGUAAGGAUAUGCGAAAAUAAAAUAAAAUAAAAUAAAGCAGAAGGUACAAAAA	–	–	51 nM	59.6 nM
AUAAAACAUGAGGAUCACCCAUGUCAACAAAGUCGAGGAUAUGGGCAAAUAAAAUAAGAACCAGAAGGCGAAUAAU	398 nM	36.6 nM	–	–
AUAAAACAUGAGGAUCACCCAUGUCAACAAAGUCGAGGAUAUGGGCAAUUAAAAUAAGAACCAGAAGGCGAAUAAU	172 nM	39.8 nM	–	–
AUAAACCAAGGAUAUACAUGAGGAUCACCCAUGUUCCCUUGAACCCAGGGUAUGCAAUGUAGAAGGUGGGAAAC	–	–	20 nM	29.5 nM
AUAAACGCAGGAUAUACAUGAGGAUCACCCAUGUCCGCGCUUGUUGCGGGCACCUGAUGUAGAAGGGCGGGCGC	–	–	214 nM	184 nM
AUAAGCAUUUAUGUGUGCGUAGCACAGGAUAUGCUCCGCGCACAUGAGGAUCACCCAUGUUCGCAGCAGAAGGGUGCAUGCGUU	330 nM	61.5 nM	–	–
AUAAUGAGAGGAUAUACAUGAGGAUCACCCAUGUAAUUAACACGGCGAGCUCCAAUACGUAGAAGGCUCAUUUA	–	–	49.2 nM	35 nM
AUAAUGUAAGGAUAUCAGUCGACUAGCCUCGGCUAGUCGACUGAGAAGGUACAUGAGGAUCACCCAUGUGGUUC	–	–	1130 nM	484 nM
AUAAUUUUAUAAUUCUUUUUAUUCAGAAGGCAUAACAUGAGGAUCACCCAUGUAAAUUAAUGUUAUGAGGAUAUGAUUUGGUUA	–	–	22.5 nM	118 nM
AUACAUGAGGAUCACCCAUGUGGAUCACCCAUGUAAGAUGGUAGAAGGAUGUUAUUAUUAUUUUCAUAGGAUAUACUAUUUAGU	–	–	328 nM	408 nM
AUACAUGAGGAUCACCCAUGUUACUGGGUCUAAAUAGAACGUAGAAGGAUGUAUUUACACAUAACAUAGGAUAUACUAUAUAGU	–	–	153 nM	72.8 nM
AUACAUGAGGAUCACCCAUGUUACUGGGUCUAUAUAGAACGUAGAAGGAUGAUAUUAUAAAUAUCAUAGGAUAUACUAUAUUGU	–	–	32.7 nM	32 nM
AUACAUGAGGAUCACCCAUGUUACUGGGUCUAUAUAGAACGUAGAAGGAUGUUUAUACACAUAACAUAGGAUAUACAAUAUUGU	–	–	–	30.9 nM
AUACCACGAGGAUAUCGUCUAUUUCACAUGAGGAUCACCCAUGUUAUCUUUGUUUUGUUUCGAGAAGGCGUGUUUU	–	–	30.9 nM	20.9 nM
AUACCUUAUGAGAAGGCGGUCAUGAAACAUGAUCGAGGAUAUCAUGUAAACAUGAGGAUCACCCAUGUAUGGGUAUUAUGGUAG	61.8 nM	12.3 nM	–	–
AUACGCUGAGGAUAUACCAAAACAACAACCUCGUGUAUAAUACAUGAGGAUCACCCAUGUAGAAGGCAGUAAAC	–	–	58.6 nM	116 nM
AUACUCAUGUAAGGAUAUGCAGCCGAAACGGCUGCAGAAGGUACUAUAAUACAUGAGGAUCACCCAUGUCGAAAUAAAAUAGUU	201 nM	47.9 nM	–	–
AUACUCAUGUAAGGAUAUGCAGCCGUUUCGGCUGCAGAAGGUACUAUAAUACAUGAGGAUCACCCAUGUCUCUCGCCUUGCGAG	710 nM	89.7 nM	–	–
